Converted amounts (≈) assume the structure as drawn. The source made the active and inactive calls. The calls are words filed in the database; no cut-off is given here.
Experiments:
Escherichia coli [1] = assay: Inhibition of Escherichia coli RNA topoisomerase 1 using circular RNA as substrate up to 80 uM after 1.5 hrs by SDS-PAGE analysis
Procedure, shortened: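 E. coli topoisomerase I (10 nM) premixed in reaction buffer with inhibitor diluted in DMSO, then circular RNA substrate added; 1.5 h. DMSO-only control included. Final inhibitor 2.5 to 80 μM. Stopped with proteinase K/SDS/EDTA. Trefoil RNA knot product resolved from substrate on 15% TBE-urea gels and detected by autoradiography.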

Shigella flexneri = assay: Antibacterial activity against Shigella flexneri 2457NR517 after 24 hrs by microbroth dilution method; format: functional; conditions: 2457NR517, 24 h
Procedure, shortened: (§1)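 Mueller-Hinton broth cultures grown at 37 °C with shaking to log phase, pelleted, resuspended in 0.85% saline to OD625 0.1. Broth microdilution per CLSI guidelines, final inoculum 5 × 10^5 CFU/mL, in triplicate, 24 h at 37 °C. Growth read as OD625. MIC is the lowest concentration giving complete growth inhibition versus untreated controls.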

[2] = test system: Staphylococcus epidermidis; assay: Antibacterial activity against Staphylococcus epidermidis ATCC 12384 after 24 hrs by microbroth dilution method; format: functional; conditions: ATCC 12384, 24 h
Procedure, shortened: (§2)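 Microbroth dilution per CLSI guidelines. Organisms grown in Mueller−Hinton broth at 37 °C with shaking to log phase, pelleted, resuspended in 0.85% saline to OD625 0.1. Final inoculum 5 × 10^5 CFU/mL; triplicate; 24 h at 37 °C. OD625 read; MIC = lowest concentration completely inhibiting growth versus untreated controls.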

Enterococcus faecalis = assay: Antibacterial activity against Enterococcus faecalis ATCC 29212 after 24 hrs by microbroth dilution method; format: functional; conditions: ATCC 29212, 24 h; procedure, shortened: as §2
Acinetobacter baumannii = assay: Antibacterial activity against Acinetobacter baumannii ATCC 19606 after 24 hrs by microbroth dilution method; format: functional; conditions: ATCC 19606 = CIP 70.34 = JCM 6841, 24 h; procedure, shortened: as §2
Enterobacter cloacae = assay: Antibacterial activity against Enterobacter cloacae ATCC 13047 after 24 hrs by microbroth dilution method; format: functional; conditions: ATCC 13047, 24 h; procedure, shortened: as §2
Escherichia coli [3] = assay: Antibacterial activity against Escherichia coli K-12 after 24 hrs by microbroth dilution method; format: functional; conditions: K-12, 24 h; procedure, shortened: as §2
[4] = Inhibition of human DNA topoisomerase 2 using plasmid pBAD-GFPuv as substrate after 30 mins by agarose gel electrophoresis
Procedure, shortened: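 Compound at 5–50 μM final, 30 min at 37 °C. Phenol extraction, 1% agarose electrophoresis, ethidium stain. IC50 = concentration at which 50% of DNA remains (−) supercoiled.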

DU-145 = assay: Cytotoxicity against human DU145 cells after 48 hrs by SRB assay; format: cell-based; conditions: for IC50: Homo sapiens, DU-145, 48 h; for Activity: human, du-145, 48 h
Procedure, shortened: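 Cells cultured per ATCC protocols, seeded and grown 24 h (37 °C, 5% CO2), then treated in triplicate at final 20, 10, 5, 2.5, 1.25, 0.625 and 0.0625 μM for 48 h. Fixed with cold TCA (16% final, 4 °C, 1 h), stained with SRB in 1% acetic acid, dye solubilized in 10 mM Tris base, A560 read. IC50 derived; study in duplicate.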

DNA topoisomerase 1 = target: T1, DNA topoisomerase 1 (Homo sapiens, UniProt P11387); assay: Inhibition of human DNA topoisomerase 1 using plasmid pBAD-GFPuv as substrate after 30 mins by agarose gel electrophoresis
T1 sequence (P11387 whole entry): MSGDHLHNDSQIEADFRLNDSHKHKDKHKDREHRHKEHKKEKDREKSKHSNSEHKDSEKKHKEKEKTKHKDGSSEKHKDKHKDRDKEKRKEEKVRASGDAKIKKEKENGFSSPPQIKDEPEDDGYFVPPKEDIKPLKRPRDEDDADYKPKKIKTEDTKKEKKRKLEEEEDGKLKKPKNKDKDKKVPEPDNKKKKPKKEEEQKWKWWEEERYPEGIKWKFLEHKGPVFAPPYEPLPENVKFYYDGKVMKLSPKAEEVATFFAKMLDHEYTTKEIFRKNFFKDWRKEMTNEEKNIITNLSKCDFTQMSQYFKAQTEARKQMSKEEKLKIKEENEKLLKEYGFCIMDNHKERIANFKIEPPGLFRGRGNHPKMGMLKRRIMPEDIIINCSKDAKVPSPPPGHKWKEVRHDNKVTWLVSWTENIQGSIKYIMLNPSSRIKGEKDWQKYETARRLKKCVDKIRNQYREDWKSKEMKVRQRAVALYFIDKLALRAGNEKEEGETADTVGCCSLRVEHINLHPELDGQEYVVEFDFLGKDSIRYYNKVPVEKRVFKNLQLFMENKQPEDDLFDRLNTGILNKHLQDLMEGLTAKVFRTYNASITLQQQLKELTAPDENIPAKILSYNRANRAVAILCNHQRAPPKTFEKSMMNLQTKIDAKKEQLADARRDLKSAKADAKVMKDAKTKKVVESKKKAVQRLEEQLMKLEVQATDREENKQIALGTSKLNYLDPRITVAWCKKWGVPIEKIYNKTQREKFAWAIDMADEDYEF

Staphylococcus aureus [5] = assay: Antibacterial activity against methicillin-resistant Staphylococcus aureus A960649 after 24 hrs by microbroth dilution method; format: functional; conditions: A960649, 24 h; procedure, shortened: as §1
Staphylococcus aureus [6] = assay: Antibacterial activity against Staphylococcus aureus ATCC 29213 after 24 hrs by microbroth dilution method; format: functional; conditions: ATCC 29213, 24 h; procedure, shortened: as §2
[7] = Binding affinity to dA60.dT60 B-DNA duplex (unknown origin) assessed as induction of biphasic transition at <5 uM by UV-vis spectrophotometric analysis
Klebsiella pneumoniae = assay: Antibacterial activity against Klebsiella pneumoniae NR15410 after 24 hrs by microbroth dilution method; format: functional; conditions: NR15410, 24 h; procedure, shortened: as §2
[8] = Inhibition of Escherichia coli DNA topoisomerase 1 using plasmid pBAD-GFPuv as substrate after 15 mins by agarose gel electrophoresis
Procedure, shortened: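 E. coli topoisomerase I at 6 nM relaxing 150 ng supercoiled pBAD-GFPuv. 15 min at 37 °C, phenol-stopped, 1% agarose gel, ethidium stain. IC50 is the concentration leaving 50% DNA supercoiled; three independent determinations.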

Enterococcus faecium = assay: Antibacterial activity against Enterococcus faecium BM4105RF after 24 hrs by microbroth dilution method; format: functional; procedure, shortened: as §1
Staphylococcus aureus [9] = assay: Antibacterial activity against methicillin-resistant Staphylococcus aureus 33591 after 24 hrs by microbroth dilution method; format: functional; conditions: Staphylococcus aureus, 33591, 24 h; procedure, shortened: as §1
Pseudomonas aeruginosa = assay: Antibacterial activity against Pseudomonas aeruginosa ATCC 27853 after 24 hrs by microbroth dilution method; format: functional; conditions: ATCC 27853, 24 h; procedure, shortened: as §2
Escherichia coli [10] = assay: Inhibition of Escherichia coli RNA topoisomerase-1 using circular RNA as substrate 10 uM after 1.5 hrs by SDS-PAGE analysis
Procedure, shortened: (§3)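 10 nM E. coli topoisomerase I premixed with reaction buffer and inhibitor diluted in DMSO, then circular RNA substrate added; 1.5 h incubation. Stopped with proteinase K/SDS/EDTA buffer. Trefoil RNA knot product separated from circular substrate on 15% TBE−urea gels and detected by phosphorimaging. DMSO-only control included.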

Escherichia coli [11] = assay: Antibacterial activity against Escherichia coli ATCC 25922 after 24 hrs by microbroth dilution method; format: functional; conditions: ATCC 25922, 24 h; procedure, shortened: as §2
Staphylococcus aureus [12] = assay: Antibacterial activity against Staphylococcus aureus ATCC 33591 after 24 hrs by microbroth dilution method; format: functional; conditions: ATCC 33591, 24 h; procedure, shortened: as §2
Citrobacter freundii = assay: Antibacterial activity against Citrobacter freundii 4747CFAA after 24 hrs by microbroth dilution method; format: functional; procedure, shortened: as §2
[13] = Binding affinity to dA60.dT60 B-DNA duplex (unknown origin) assessed as change in melting temperature at 10 uM by UV-vis spectrophotometric analysis
Procedure, shortened: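 UV melting of dA60·dT60 at 1 μM/duplex with compound at 10 μM. Buffer 10 mM sodium cacodylate, 0.1 mM EDTA, 100 mM NaCl, pH 7.0; duplex pre-annealed from 95 °C. Compound stocks in DMSO diluted into buffer. Heating at 0.2 °C/min, monitored at 260 nm, points every 1.0 °C; Tm taken from derivatives.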

Escherichia coli [14] = assay: Inhibition of Escherichia coli RNA topoisomerase 1 using circular RNA as substrate up to 50 uM after 1.5 hrs by SDS-PAGE analysis; procedure, shortened: as §3
Escherichia coli [15] = assay: Inhibition of Escherichia coli DNA gyrase using relaxed plasmid pBAD-GFPuv as substrate after 30 mins by agarose gel electrophoresis

Row | SMILES | MIC (Shigella flexneri) | MIC [2] | MIC (Enterococcus faecalis) | MIC (Acinetobacter baumannii) | MIC (Enterobacter cloacae) | MIC (Escherichia coli [3]) | IC50 (DU-145) | IC50 (DNA topoisomerase 1) | MIC (Staphylococcus aureus [5]) | MIC (Staphylococcus aureus [6]) | Activity [7] | MIC (Klebsiella pneumoniae) | IC50 [8] | MIC (Enterococcus faecium) | MIC (Staphylococcus aureus [9]) | MIC (Pseudomonas aeruginosa) | inhibition (Escherichia coli [10]) | MIC (Escherichia coli [11]) | MIC (Staphylococcus aureus [12]) | MIC (Citrobacter freundii) | other results
1 | CCOc1ccc2nc3cc(N)ccc3c(N)c2c1 | – | – | – | – | – | – | – | – | – | – | – | – | – | – | – | – | – | – | – | – | inhibition (Escherichia coli [1]): inactive
2 | C#CCOCCCCCCCCCCOc1ccc(-c2nc3ccc(-c4nc5ccc(N6CCN(C)CC6)cc5[nH]4)cc3[nH]2)cc1 | > 32 µg/mL | > 32 µg/mL | 16 to 32 µg/mL (≈ 25.9 to 51.7 µM) | > 32 µg/mL | > 32 µg/mL | 2 to 4 µg/mL (≈ 3.23 to 6.46 µM) | > 10 µM | > 50 µM | > 32 µg/mL | > 32 µg/mL | Active | > 32 µg/mL | 12.2 µM | > 32 µg/mL | > 32 µg/mL | 16 to 32 µg/mL (≈ 25.9 to 51.7 µM) | Active | > 32 µg/mL | > 32 µg/mL | > 32 µg/mL | IC50 [4]: > 50 µM; ΔTm [13]: 5.6 °C
3 | C#CCCCCOc1ccc(-c2nc3ccc(-c4nc5ccc(N6CCN(C)CC6)cc5[nH]4)cc3[nH]2)cc1 | 8 µg/mL (≈ 15.9 µM) | 1 to 2 µg/mL (≈ 1.98 to 3.96 µM) | – | 16 µg/mL (≈ 31.7 µM) | > 32 µg/mL | – | – | – | 4 µg/mL (≈ 7.93 µM) | – | – | > 32 µg/mL | – | 1 to 2 µg/mL (≈ 1.98 to 3.96 µM) | 4 µg/mL (≈ 7.93 µM) | 16 µg/mL (≈ 31.7 µM) | – | 8 to 16 µg/mL (≈ 15.9 to 31.7 µM) | – | > 32 µg/mL | Activity (DU-145): Toxic; inhibition (Escherichia coli [14]): inactive; inhibition (Escherichia coli [15]): inactive
4 | C#CCCCCCCCCCOc1ccc(-c2nc3ccc(-c4nc5ccc(N6CCN(C)CC6)cc5[nH]4)cc3[nH]2)cc1 | > 32 µg/mL | > 32 µg/mL | – | > 32 µg/mL | > 32 µg/mL | – | > 10 µM | – | > 32 µg/mL | – | – | > 32 µg/mL | – | > 32 µg/mL | > 32 µg/mL | 16 µg/mL (≈ 27.8 µM) | Active | 16 µg/mL (≈ 27.8 µM) | – | > 32 µg/mL | inhibition (Escherichia coli [15]): inactive
5 | C#CCOCCCCCCOc1ccc(-c2nc3ccc(-c4nc5ccc(N6CCN(C)CC6)cc5[nH]4)cc3[nH]2)cc1 | > 32 µg/mL | > 32 µg/mL | 16 to 32 µg/mL (≈ 28.4 to 56.9 µM) | > 32 µg/mL | > 32 µg/mL | 8 µg/mL (≈ 14.2 µM) | – | > 50 µM | > 32 µg/mL | 16 to 32 µg/mL (≈ 28.4 to 56.9 µM) | Active | > 32 µg/mL | 3.2 µM | > 32 µg/mL | > 32 µg/mL | 16 to 32 µg/mL (≈ 28.4 to 56.9 µM) | – | 16 to 32 µg/mL (≈ 28.4 to 56.9 µM) | 16 to 32 µg/mL (≈ 28.4 to 56.9 µM) | > 32 µg/mL | Activity (DU-145): Toxic; inhibition (Escherichia coli [14]): inactive; ΔTm [13]: 18.3 °C

Reference: ChEMBL document CHEMBL4014329, “Selective Inhibition of Escherichia coli RNA and DNA Topoisomerase I by Hoechst 33258 Derived Mono- and Bisbenzimidazoles” (J Med Chem, 2017)
